Experimental data published in ChEMBL document CHEMBL5058577, “EUbOPEN Chemogenomics Library 2 (Multiplex)” (2022).

Tested on: HEK-293T
Experiment: Multiplex assay against HEK293T
Type: toxicity, cell-based
Details: human
How it was run: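 Live cells carried four stains from seeding: Hoechst33342, BioTracker Green Microtubule Cytoskeleton Dye, MitoTracker Red and Annexin V Alexa Fluor 680. They were imaged on a CQ1 microscope at 37°C and 5% CO2 after compound addition. Using CellPathfinder machine-learning gating, cells were split into Hoechst high-intensity objects or normal cells, normal cells into healthy, pyknosed or fragmented nuclei, and pyknosed cells into mitotic or apoptotic; tubulin, mitochondrial-mass and membrane-permeability phenotypes are per cents of healthy-nucleus cells.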

[1] = 12 h, 1 µM, compound concentration 1 uM, replicate 1
[2] = 12 h, 1 µM, compound concentration 1 uM, replicate 2
[3] = 12 h, 10 µM, compound concentration 10 uM, replicate 1
[4] = 12 h, 10 µM, compound concentration 10 uM, replicate 2
[5] = 24 h, 1 µM, compound concentration 1 uM, replicate 1
[6] = 24 h, 1 µM, compound concentration 1 uM, replicate 2
[7] = 24 h, 10 µM, compound concentration 10 uM, replicate 1
[8] = 24 h, 10 µM, compound concentration 10 uM, replicate 2
[9] = 48 h, 1 µM, compound concentration 1 uM, replicate 1
[10] = 48 h, 1 µM, compound concentration 1 uM, replicate 2
[11] = 48 h, 10 µM, compound concentration 10 uM, replicate 1
[12] = 48 h, 10 µM, compound concentration 10 uM, replicate 2

CCn1c(-c2nc3cc(C(=O)N4CCCC(N)C4)ccc3n2C)cc2ccccc21.Cl (stereo not drawn)
Population Apoptotic (%) [1]: 54%
Population Fragmented Nuclei (%) [1]: 9%
Population Healthy Nuclei (%) [1]: 77%
Population Hoechst High Intensity Objects (%) [1]: 7%
Population Membrane Permeable-Phenotype (%) [1]: 0%
Population Mitochondria Different-Phenotype (%) [1]: 52%
Population Mitotic Cells (%) [1]: 45%
Population Normal (%) [1]: 92%
Population Pyknosed Nuclei (%) [1]: 13%
Population Tubulin-Different-Phenotype (%) [1]: 33%
Total Cell Count [1]: 351
Population Apoptotic (%) [2]: 47%
Population Fragmented Nuclei (%) [2]: 5%
Population Healthy Nuclei (%) [2]: 81%
Population Hoechst High Intensity Objects (%) [2]: 6%
Population Mitochondria Different-Phenotype (%) [2]: 69%
Population Mitotic Cells (%) [2]: 52%
Population Normal (%) [2]: 93%
Population Tubulin-Different-Phenotype (%) [2]: 20%
Total Cell Count [2]: 312
Population Apoptotic (%) [3]: 53%
Population Fragmented Nuclei (%) [3]: 8%
Population Healthy Nuclei (%) [3]: 74%
Population Hoechst High Intensity Objects (%) [3]: 11%
Population Membrane Permeable-Phenotype (%) [3]: 0%
Population Mitochondria Different-Phenotype (%) [3]: 85%
Population Mitotic Cells (%) [3]: 46%
Population Normal (%) [3]: 88%
Population Pyknosed Nuclei (%) [3]: 17%
Population Tubulin-Different-Phenotype (%) [3]: 75%
Total Cell Count [3]: 406
Population Fragmented Nuclei (%) [4]: 6%
Population Healthy Nuclei (%) [4]: 78%
Population Hoechst High Intensity Objects (%) [4]: 8%
Population Normal (%) [4]: 91%
Population Pyknosed Nuclei (%) [4]: 15%
Population Tubulin-Different-Phenotype (%) [4]: 64%
Total Cell Count [4]: 398
Population Apoptotic (%) [5]: 35%
Population Fragmented Nuclei (%) [5]: 9%
Population Healthy Nuclei (%) [5]: 80%
Population Hoechst High Intensity Objects (%) [5]: 6%
Population Membrane Permeable-Phenotype (%) [5]: 0%
Population Mitochondria Different-Phenotype (%) [5]: 37%
Population Mitotic Cells (%) [5]: 64%
Population Normal (%) [5]: 93%
Population Pyknosed Nuclei (%) [5]: 10%
Population Tubulin-Different-Phenotype (%) [5]: 22%
Total Cell Count [5]: 459
Population Apoptotic (%) [6]: 39%
Population Healthy Nuclei (%) [6]: 79%
Population Hoechst High Intensity Objects (%) [6]: 4%
Population Mitochondria Different-Phenotype (%) [6]: 49%
Population Mitotic Cells (%) [6]: 60%
Population Normal (%) [6]: 95%
Population Pyknosed Nuclei (%) [6]: 11%
Population Tubulin-Different-Phenotype (%) [6]: 14%
Total Cell Count [6]: 383
Population Apoptotic (%) [7]: 51%
Population Fragmented Nuclei (%) [7]: 11%
Population Healthy Nuclei (%) [7]: 70%
Population Hoechst High Intensity Objects (%) [7]: 12%
Population Membrane Permeable-Phenotype (%) [7]: 1%
Population Mitochondria Different-Phenotype (%) [7]: 72%
Population Mitotic Cells (%) [7]: 48%
Population Normal (%) [7]: 87%
Population Pyknosed Nuclei (%) [7]: 18%
Population Tubulin-Different-Phenotype (%) [7]: 64%
Total Cell Count [7]: 449
Population Apoptotic (%) [8]: 40%
Population Fragmented Nuclei (%) [8]: 8%
Population Healthy Nuclei (%) [8]: 78%
Population Hoechst High Intensity Objects (%) [8]: 9%
Population Membrane Permeable-Phenotype (%) [8]: 0%
Population Mitochondria Different-Phenotype (%) [8]: 83%
Population Mitotic Cells (%) [8]: 59%
Population Normal (%) [8]: 90%
Population Pyknosed Nuclei (%) [8]: 13%
Population Tubulin-Different-Phenotype (%) [8]: 58%
Total Cell Count [8]: 471
Population Apoptotic (%) [9]: 20%
Population Fragmented Nuclei (%) [9]: 12%
Population Healthy Nuclei (%) [9]: 79%
Population Hoechst High Intensity Objects (%) [9]: 5%
Population Membrane Permeable-Phenotype (%) [9]: 1%
Population Mitochondria Different-Phenotype (%) [9]: 28%
Population Mitotic Cells (%) [9]: 79%
Population Normal (%) [9]: 94%
Population Pyknosed Nuclei (%) [9]: 8%
Population Tubulin-Different-Phenotype (%) [9]: 17%
Total Cell Count [9]: 771
Population Apoptotic (%) [10]: 14%
Population Fragmented Nuclei (%) [10]: 13%
Population Healthy Nuclei (%) [10]: 81%
Population Hoechst High Intensity Objects (%) [10]: 4%
Population Membrane Permeable-Phenotype (%) [10]: 0%
Population Mitochondria Different-Phenotype (%) [10]: 30%
Population Mitotic Cells (%) [10]: 85%
Population Normal (%) [10]: 95%
Population Pyknosed Nuclei (%) [10]: 5%
Population Tubulin-Different-Phenotype (%) [10]: 11%
Total Cell Count [10]: 640
Population Apoptotic (%) [11]: 50%
Population Fragmented Nuclei (%) [11]: 14%
Population Healthy Nuclei (%) [11]: 73%
Population Hoechst High Intensity Objects (%) [11]: 15%
Population Membrane Permeable-Phenotype (%) [11]: 0%
Population Mitochondria Different-Phenotype (%) [11]: 65%
Population Mitotic Cells (%) [11]: 49%
Population Normal (%) [11]: 84%
Population Pyknosed Nuclei (%) [11]: 12%
Population Tubulin-Different-Phenotype (%) [11]: 63%
Total Cell Count [11]: 605
Population Apoptotic (%) [12]: 52%
Population Fragmented Nuclei (%) [12]: 10%
Population Healthy Nuclei (%) [12]: 79%
Population Hoechst High Intensity Objects (%) [12]: 8%
Population Mitochondria Different-Phenotype (%) [12]: 71%
Population Mitotic Cells (%) [12]: 47%
Population Normal (%) [12]: 91%
Population Pyknosed Nuclei (%) [12]: 9%
Total Cell Count [12]: 613

O=C(NCCNCC(O)COc1ccc(O)cc1)N1CCOCC1.O=C(NCCNCC(O)COc1ccc(O)cc1)N1CCOCC1.O=C(O)/C=C/C(=O)O (stereo not drawn) [XAMOTEROL FUMARATE]
Population Apoptotic (%) [1]: 39%
Population Fragmented Nuclei (%) [1]: 5%
Population Healthy Nuclei (%) [1]: 79%
Population Hoechst High Intensity Objects (%) [1]: 4%
Population Membrane Permeable-Phenotype (%) [1]: 0%
Population Mitochondria Different-Phenotype (%) [1]: 39%
Population Mitotic Cells (%) [1]: 60%
Population Normal (%) [1]: 95%
Population Pyknosed Nuclei (%) [1]: 14%
Population Tubulin-Different-Phenotype (%) [1]: 26%
Total Cell Count [1]: 339
Population Apoptotic (%) [2]: 60%
Population Healthy Nuclei (%) [2]: 76%
Population Hoechst High Intensity Objects (%) [2]: 14%
Population Mitochondria Different-Phenotype (%) [2]: 57%
Population Mitotic Cells (%) [2]: 39%
Population Normal (%) [2]: 85%
Population Pyknosed Nuclei (%) [2]: 17%
Population Tubulin-Different-Phenotype (%) [2]: 21%
Total Cell Count [2]: 271
Population Apoptotic (%) [3]: 35%
Population Fragmented Nuclei (%) [3]: 7%
Population Healthy Nuclei (%) [3]: 83%
Population Hoechst High Intensity Objects (%) [3]: 6%
Population Membrane Permeable-Phenotype (%) [3]: 0%
Population Mitochondria Different-Phenotype (%) [3]: 39%
Population Mitotic Cells (%) [3]: 65%
Population Normal (%) [3]: 93%
Population Pyknosed Nuclei (%) [3]: 8%
Population Tubulin-Different-Phenotype (%) [3]: 19%
Total Cell Count [3]: 499
Population Apoptotic (%) [4]: 29%
Population Fragmented Nuclei (%) [4]: 4%
Population Healthy Nuclei (%) [4]: 86%
Population Hoechst High Intensity Objects (%) [4]: 5%
Population Mitochondria Different-Phenotype (%) [4]: 62%
Population Mitotic Cells (%) [4]: 70%
Population Normal (%) [4]: 94%
Population Pyknosed Nuclei (%) [4]: 9%
Population Tubulin-Different-Phenotype (%) [4]: 23%
Total Cell Count [4]: 406
Population Apoptotic (%) [5]: 26%
Population Fragmented Nuclei (%) [5]: 8%
Population Healthy Nuclei (%) [5]: 78%
Population Hoechst High Intensity Objects (%) [5]: 6%
Population Membrane Permeable-Phenotype (%) [5]: 0%
Population Mitochondria Different-Phenotype (%) [5]: 18%
Population Mitotic Cells (%) [5]: 73%
Population Normal (%) [5]: 93%
Population Pyknosed Nuclei (%) [5]: 12%
Population Tubulin-Different-Phenotype (%) [5]: 17%
Total Cell Count [5]: 475
Population Apoptotic (%) [6]: 45%
Population Fragmented Nuclei (%) [6]: 9%
Population Healthy Nuclei (%) [6]: 80%
Population Hoechst High Intensity Objects (%) [6]: 13%
Population Mitochondria Different-Phenotype (%) [6]: 38%
Population Mitotic Cells (%) [6]: 54%
Population Normal (%) [6]: 86%
Population Pyknosed Nuclei (%) [6]: 10%
Population Tubulin-Different-Phenotype (%) [6]: 15%
Total Cell Count [6]: 366
Population Apoptotic (%) [7]: 21%
Population Fragmented Nuclei (%) [7]: 9%
Population Healthy Nuclei (%) [7]: 79%
Population Hoechst High Intensity Objects (%) [7]: 5%
Population Membrane Permeable-Phenotype (%) [7]: 0%
Population Mitochondria Different-Phenotype (%) [7]: 25%
Population Mitotic Cells (%) [7]: 78%
Population Normal (%) [7]: 94%
Population Pyknosed Nuclei (%) [7]: 11%
Population Tubulin-Different-Phenotype (%) [7]: 12%
Total Cell Count [7]: 632
Population Apoptotic (%) [8]: 33%
Population Fragmented Nuclei (%) [8]: 7%
Population Healthy Nuclei (%) [8]: 85%
Population Hoechst High Intensity Objects (%) [8]: 4%
Population Mitochondria Different-Phenotype (%) [8]: 42%
Population Mitotic Cells (%) [8]: 66%
Population Normal (%) [8]: 95%
Population Pyknosed Nuclei (%) [8]: 7%
Population Tubulin-Different-Phenotype (%) [8]: 17%
Total Cell Count [8]: 542
Population Apoptotic (%) [9]: 21%
Population Fragmented Nuclei (%) [9]: 14%
Population Healthy Nuclei (%) [9]: 77%
Population Hoechst High Intensity Objects (%) [9]: 2%
Population Membrane Permeable-Phenotype (%) [9]: 2%
Population Mitochondria Different-Phenotype (%) [9]: 11%
Population Mitotic Cells (%) [9]: 78%
Population Normal (%) [9]: 97%
Population Pyknosed Nuclei (%) [9]: 7%
Population Tubulin-Different-Phenotype (%) [9]: 9%
Total Cell Count [9]: 918
Population Apoptotic (%) [10]: 41%
Population Fragmented Nuclei (%) [10]: 11%
Population Healthy Nuclei (%) [10]: 81%
Population Hoechst High Intensity Objects (%) [10]: 4%
Population Membrane Permeable-Phenotype (%) [10]: 0%
Population Mitochondria Different-Phenotype (%) [10]: 18%
Population Mitotic Cells (%) [10]: 58%
Population Normal (%) [10]: 95%
Population Pyknosed Nuclei (%) [10]: 6%
Population Tubulin-Different-Phenotype (%) [10]: 10%
Total Cell Count [10]: 526
Population Apoptotic (%) [11]: 17%
Population Fragmented Nuclei (%) [11]: 15%
Population Healthy Nuclei (%) [11]: 79%
Population Hoechst High Intensity Objects (%) [11]: 0%
Population Membrane Permeable-Phenotype (%) [11]: 1%
Population Mitochondria Different-Phenotype (%) [11]: 13%
Population Mitotic Cells (%) [11]: 82%
Population Normal (%) [11]: 99%
Population Pyknosed Nuclei (%) [11]: 5%
Population Tubulin-Different-Phenotype (%) [11]: 6%
Total Cell Count [11]: 1116
Population Apoptotic (%) [12]: 25%
Population Fragmented Nuclei (%) [12]: 16%
Population Healthy Nuclei (%) [12]: 77%
Population Hoechst High Intensity Objects (%) [12]: 2%
Population Membrane Permeable-Phenotype (%) [12]: 0%
Population Mitochondria Different-Phenotype (%) [12]: 16%
Population Mitotic Cells (%) [12]: 74%
Population Normal (%) [12]: 97%
Population Tubulin-Different-Phenotype (%) [12]: 10%
Total Cell Count [12]: 827
